HCT116 bCat-KO = primary screen for growth suppressors in beta-catenin knockout HCT116 cells (colon tumor, human). HCT116 beta-catenin knockout viability, CellTiter-Glo, 60 h; hits give low values. viability, % at 10 µM. hit rate 1.5% among 140,000. AID 818, 2007;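 active means viability at or under a set limit, the compound median less 4 SD, cut at about 6% in these data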;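 further: 0% = Hyamine 1622 control at 20 µM and 100% = untreated cell control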
Autophagy mod = autophagy modulators in MEF cells, primary screen, imaging, high-content, MEF GFP-LC3 | calls only at 10 µM (by protocol) | MEF GFP-LC3 puncta imaging; test concentration mostly 10 µM | hit rate 0.98% among 190,000;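 active means percentage of spot-positive cells more than 3 SD above its plate mean, without a fluorescence outlier flag or 80% toxicity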;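 further: spot-positive cell cutoff set from DMSO-treated cells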
HCT116 PTEN-null = growth suppression of PTEN-null HCT116, primary screen, cell-based, CellTiter-Glo | hit rate 1.2% among 140,000 | viability, % at 10 µM | AID 827, 2007 | HCT116 PTEN-null viability, 60 h; hits give low values;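 active means viability at or below a set limit, 4 SD under the median of all tested compounds, cut at about 3.7% in these data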;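 further: PTEN knockout HCT116 line with beta catenin targeted HCT116 as companion control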
Dynein transport = inhibitors of GR-EGFP nuclear translocation, primary screen, dynein cargo transport inhibitor project, imaging, high-content, 3617.4 mouse cells; test concentration mostly 20 µM; stimulated with dexamethasone, 1 µM; hits give low values; z-score, hits read low; hit rate 0.47% among 220,000;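 active means plate z-score of nuclear minus cytoplasmic receptor signal below a set negative limit, without overly bright fluorescence or cell loss, cut at about -3.5 in these data, passing the limit was not always enough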;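 further: z-score of nuclear minus cytoplasmic ring GR-EGFP intensity difference per well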
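medium = tetracycline-free induction medium containing charcoal-stripped FBS | probe or stimulus = dexamethasone, 1.0 µM final | timing = 48 h induction, then 1 h compound, then 30 min agonist, 37 °C | detection = automated 10x imaging of fixed Hoechst-stained cells | read-out basis = nuclear versus cytoplasmic GR-EGFP signal, averaged per well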
Lmaj promast = Leishmania major promastigote growth inhibition, primary screen; Leishmania major promastigotes, resazurin fluorescence viability; inhibition, % at 10 µM; hit rate 9% among 200,000; in the data active means inhibition above about 50%;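 further: promastigotes grown with compound for 44 hours at 28 °C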
An asterisk follows results filed as active; i = inactive; . = no result shown; + = active, no number. Hits are enriched below; roughly 9.2% of the tested compounds scored in any of these assays.

SMILES	HCT116 bCat-KO	Autophagy mod	HCT116 PTEN-null	Dynein transport	Lmaj promast
Cc1ccc(Nc2c(-c3ccccc3)nc3cnccn23)cc1	.	i	.	-0.68	19
CCN1CCN(CCCNC(=O)c2csc3c2CCCCC3)CC1	105	i	98	0.54	99*
Cc1ccc(Sc2sc(=O)n(C)c2S(=O)(=O)c2ccc(C)cc2)cc1	.	i	.	-1.3	6
O=C(c1cc(-c2ccccn2)nc2c(Cl)cccc12)N1CCN(S(=O)(=O)c2ccccc2)CC1	84	i	75	0.058	81*
COc1ccc([N+](=O)[O-])cc1N(CC(O)CN1CCCCC1)S(=O)(=O)c1ccc(C)cc1 (centres undefined)	.	i	.	-1	56*
O=C(/C=C/c1ccc(F)cc1)NNC(=O)CCN1CCN(Cc2ccccc2)CC1	.	i	.	-0.048	54*
Cc1ccc(N(C)C(=O)N2CCN(c3ccccn3)CC2)cc1	85	.	91	0.082	-6
O=C(NCc1cccnc1)C(=O)NCC(c1ccco1)N1CCN(c2ccccc2)CC1 (centres undefined)	101	i	86	-1	52*
CCNc1nc2c(c(=O)[nH]c(=O)n2C)n1CC(C)C	93	i	94	-0.63	-8
c1ccc(CCNc2ccnc3cc4ccccc4cc23)cc1	.	i	.	-5	100*
Cc1nnc(SCc2cc(=O)[nH]c(Nc3nc(C)c4ccccc4n3)n2)s1	.	i	.	0.32	84*
Clc1ccc(-c2nnnn2-c2ccc(Cl)cc2)cc1	.	.	.	-0.5	.
O=C1CN(C(=O)CCCc2c[nH]c3ccccc23)c2ccccc2N1	102	i	93	-0.17	-4
COc1ccc(C(=O)/C=C/c2ccccc2OC)c(OC(=O)c2ccc([N+](=O)[O-])cc2)c1	.	i	.	0.091	56*
COc1ccc(NS(=O)(=O)c2cccc(C(=O)N/N=C/c3ccccn3)c2)cc1	.	i	.	0.58	5
COC(=O)c1c(NC(=O)C(C)(C)C)csc1C	.	.	.	0.92	.
Cc1ccc(NC(=S)N2CCSC2c2cccs2)cc1 (centres undefined)	.	i	.	0.64	48
Cc1c(C#N)c(NC(=O)CCl)n(Cc2ccccc2)c1C	.	i	.	-2.9	90*
COc1ccccc1-c1nn2c(-c3ccco3)nnc2s1	53	i	63	0.69	67*
CCOc1ccc(N2C(=O)CC(Sc3nc4ccc(OCC)cc4s3)C2=O)cc1 (centres undefined)	.	i	.	-0.36	-8
Cc1ccc(N2CCN(CC3CC=CCC3)CC2)cc1 (centres undefined)	94	i	106	-0.4	97*
O=C(N/N=C/c1ccc([N+](=O)[O-])o1)C(O)c1ccccc1 (centres undefined)	.	.	.	0.7	.
COc1ccc(C2CC(c3ccc(Br)cc3)=NN2C(=O)CN2CCCC2)cc1 (centres undefined)	.	.	.	0.35	.
CCOc1ccc(C2=NNC(c3cccs3)=Nc3ccc(OC)cc32)cc1OCC	77	i	76	-0.0091	67*
COc1ccc(NC(=O)C(OC)c2ccccc2)cc1Cl (centres undefined)	90	i	85	-0.051	-5
SMILES	HCT116 bCat-KO	Autophagy mod	HCT116 PTEN-null	Dynein transport	Lmaj promast
Cn1c(=O)c2c(SCC(=O)N3CCCc4ccccc43)nc(C3CC3)nc2n(C)c1=O	37	i	30	0.0033	61*
CCN(CCCNC(=O)COc1cc(=O)n(CC)c2ccccc12)Cc1ccccc1	55	+	62	0.23	-3
O=C(NCCCN1CCOCC1)c1cc2c(s1)CSC2	89	i	94	0.1	80*
CCCNC(=O)COC(=O)c1ccc(-c2ccccc2)cc1	.	i	.	-0.57	-4
CCOC(=O)Nc1ccc(C)cc1Br	0.4*	i	0.2*	-0.44	-2
Cc1ccc(C(O)(C(=O)NN(C(=O)c2ccccc2)c2ccccc2)c2ccc(C)cc2)cc1	69	i	53	0.3	32
COc1ccccc1-c1cc(C(F)(F)F)nc(S(=O)(=O)CCCC(=O)N2CCOCC2)n1	1.3*	i	1.1*	-0.65	100*
COC(=O)c1ccc(CN2CCC(CO)(Cc3ccccc3Cl)CC2)cc1	.	i	.	-1.1	98*
COc1ccc(CNc2nc3ccccc3n2CCN2CCCCC2)cc1	.	i	.	-0.68	38
Cc1ccc(C(=O)Oc2oc(-c3ccccc3)nc2C=Nc2ccc(N(C)C)cc2)cc1	81	i	68	-0.69	7
CC(C)(C)n1nnnc1C(c1ccc(C#N)cc1)N1CCCC2(CCCCC2)C1 (centres undefined)	29	i	42	0.65	78*
CC1CCN(C(=O)C2CCN(S(=O)(=O)c3cccc4nonc34)CC2)CC1	90	i	88	-1.4	-1
Cc1ccccc1-c1nc(CN2CCC(C(=O)NC3CCN(Cc4ccccc4)CC3)CC2)c(C)o1	.	.	.	0.27	100*
Cc1cc2nc(C3CCN(C(=S)NCCCOC(C)C)CC3)[nH]c2cc1C	.	i	.	-0.64	-3
O=C(COC(=O)c1cc([N+](=O)[O-])ccc1NCc1ccccc1Cl)NCC(F)(F)F	46	i	49	0.21	-2
COc1ccc(C(c2nnnn2C2CCCC2)N2CCC(C(N)=O)CC2)c(OC)c1 (centres undefined)	96	i	90	1.1	-7
COc1cc(Cl)cc(C=O)c1OCC(=O)O	.	i	.	0.88	-2
N=c1n(CC(=O)c2cccc([N+](=O)[O-])c2)c2ccccc2n1Cc1ccccc1	.	i	.	-0.14	63*
CC(C)[C@@H](C(=O)OCC(=O)Nc1ccc2c(c1)OCO2)N1C(=O)c2ccccc2C1=O	98	i	94	-0.42	82*
COc1ccc(-c2noc(CSc3nc4ccccc4c(=O)n3-c3ccccc3)n2)cc1OC	78	i	81	-0.068	24
COc1cnc(-c2ccccn2)nc1Oc1ccc(F)cc1F	.	i	.	0.011	37
O=C(/C=C/c1cn(-c2ccccc2)nc1-c1cccnc1)N1CCCC1	.	i	.	-0.78	3
CC(C)(C)c1ccc(S(=O)(=O)O/N=C2/CCCCC2c2ccc([N+](=O)[O-])cc2[N+](=O)[O-])cc1 (centres undefined)	83	i	103	-1.2	53*
Cc1ccc(-c2nc(-c3ccc(Cl)cc3)sc2CC(=O)O)c(C)c1	.	i	.	0.43	-5
O=[N+]([O-])C1=CC=C2C(=NC3(CCCCC3)N2O)C1=NCCc1ccccc1	.	i	.	-1.5	75*
